Source: paper PMC4980077 (The FEBS journal, 2016)

How the values were obtained:
[1] = tested on: PKA-Cα; experiment: 32P phosphorylation; format: biochemical; conditions: PKA-Cα 20 nM, pH 7.5; n = 3
Method in brief: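 Substrate was His-tagged human smAKAP (wild type, or S66D with PKA-Cα) at 10 μM. It was incubated with 20 nM recombinant kinase in 50 mM MOPS pH 7.5 containing 10 mM MgCl2, 200 μM ATP and [32P]ATP. Aliquots were quenched in 30% acetic acid at 0, 5, 10 and 15 min. Results are means ± SD of 3 independent experiments.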

[2] = tested on: PKA-RIα; experiment: Confocal colocalization with PKA-RIα in HeLa cells; format: cell-based; conditions: phosphomimetic mutant + PKA-RIα-mKO2
[3] = tested on: PKA-RIβ; experiment: Confocal colocalization with PKA-RIβ-mKO2 in HeLa cells; format: cell-based; conditions: for localization of PKA-RIβ on co-transfection: phosphomimetic mutant + PKA-RIβ-mKO2
Method in brief: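 HeLa cells co-expressed GFP-tagged smAKAP (wild type, S66E or S66D) with mKO2-tagged PKA-RIα or RIβ. Cells were washed in ice-cold PBS, fixed in ice-cold 4% formaldehyde in PBS, washed twice and imaged by confocal microscopy through a 63× oil objective. Stimulated cells received calyculin A plus 8-CPT-cAMP and were imaged live.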

Row | Molecule | phosphorylation by PKA [1] | localization of PKA-RIα on co-transfection [2] | localization of PKA-RIβ on co-transfection [3] | colocalization with PKA-RIβ-mKO2 ([3]; transfected, confocal, unstimulated)
1 | smAKAP-S66D: recombinant smAKAP with Ser66 mutated to an aspartic acid (protein, UniProt Q9BSF0 2-95, looked up, variant S66D) Small membrane A-kinase …: GCMKSKQTFPFPTIYEGEKQHESEEPFMPEERCLPRMASPVNVKEEVKEPPGTNTVILEYAHRLDQDILCDALQQWACNNIKYHDIPYIESEGP | no detectable levels of phosphorylation |  |  | 
2 | smAKAP-S66D-GFP: phosphomimetic mutant GFP fusion (protein, UniProt Q9BSF0 2-95, looked up, variant S66D, GFP fusion) Small membrane A-kinase …: GCMKSKQTFPFPTIYEGEKQHESEEPFMPEERCLPRMASPVNVKEEVKEPPGTNTVILEYAHRLDQDILCDALQQWACNNIKYHDIPYIESEGP |  | predominantly resided in the cytoplasm | predominantly resided in the cytoplasm | 
3 | smAKAP-S66E-GFP: phosphomimetic mutant GFP fusion (protein, UniProt Q9BSF0 2-95, looked up, variant S66E, GFP fusion) Small membrane A-kinase …: GCMKSKQTFPFPTIYEGEKQHESEEPFMPEERCLPRMASPVNVKEEVKEPPGTNTVILEYAHRLEQDILCDALQQWACNNIKYHDIPYIESEGP |  | predominantly resided in the cytoplasm | predominantly resided in the cytoplasm | no colocalization occurs
